Sampled rows, rich in hits. Any-hit rate of the full collection: about 3.2%.
DENV2 CPE rescue – protects cells from dengue virus 2 cytopathic effect | CPE inhibition, % at 9.99 µM | DENV2-infected cells, cytopathic effect rescue, plate reader | 1.7% of 350,000 active; in the data active = CPE inhibition above about 20%, passing the limit was not always enough; inconclusive = no clear call, values can overlap the other calls; tested in BHK-21 cells;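 note: 0% = median of neutral control wells and 100% = median of positive control wells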
Ecoli rRNA inh – inhibits bacterial ribosomal RNA function over humanized ribosomes | GFP signal change (wild-type ribosome), % (concentration not given with the values) | 1.6% of 350,000 active | AID 720706 | E. coli WT GFP vs humanized-ribosome RFP mutants, fluorescence, 24 h; stronger effect = lower value; DMSO median 0, no signal -100;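 active = significant combined selectivity score with lowered wild-type GFP, culture density cut under 30%, mutant RFP and density less affected; inactive = any of these conditions unmet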
PfHsp90 set2 – growth inhibition of yeast expressing Plasmodium Hsp90. S. cerevisiae expressing PfHsp90, BacTiter-Glo ATP, 48 h; yeast lacking PDR1 and PDR3 efflux regulators. inhibition, % at 9.4 µM. 0.32% of 310,000 active;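 active = every replicate shows inhibition above about 80%, whatever the replicate mean, limit read from the data; inconclusive = mean inhibition reaches the set limit but some replicate falls short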;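 note: 0% = DMSO neutral controls and 100% = 20 µM radicicol positive controls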
Cneo AK release – causes C. neoformans cell lysis; adenylate kinase release luminescence, 4 h; normalised: neutral wells 0, clomiphene wells 100; lysis activity, % at 15 µM; 0.2% of 360,000 active;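 active = mean lysis activity across replicates of at least 80%, whatever share of replicates individually reach that level; inactive = mean lysis activity below 80%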
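Assay system: log-phase C. neoformans yeast / Quantity: yeast cell density of 5 × 10^6 cells/mL / Medium: fresh YPD growth medium / Compound: single dose / Timing: static 4 h at 37 °C with compound, 1 h detection / Measured by: adenylate kinase release luminescence / Read-out: lysis from increased AK signal / Benchmarks: Clomiphene as positive lysis control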
AF4-AF9 inh – MLL-AF4/AF9 protein interaction inhibition; P42568; AlphaScreen, biotin-AF4 peptide binding to FLAG-AF9; inhibition, % at 10 µM; 0.47% of 350,000 active; AID 651704;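 active = every replicate reaching a set inhibition limit, whatever the replicate mean, cut at about 25% in these data; inconclusive = mean inhibition reaches that limit but some replicates miss it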;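 note: 0% = plate neutral control median and 100% = total signal loss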
S100A4 MyoIIA – blocks human S100A4 binding to myosin IIA peptide. P26447. S100A4/TAMRA-MyoIIA peptide fluorescence polarization. inhibition, % at 10.7 µM. 0.14% of 360,000 active;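 active = mean inhibition of at least 70% across replicates, with every replicate also reaching that level; inconclusive = mean inhibition reaches 70% but some replicates fall short; inactive = mean inhibition below 70%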
Target sequence (P26447 whole entry, looked up): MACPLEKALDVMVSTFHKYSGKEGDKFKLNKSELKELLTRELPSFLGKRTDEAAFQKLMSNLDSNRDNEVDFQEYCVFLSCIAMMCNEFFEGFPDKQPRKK
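Test system: S100A4 monomer protein. Medium: HEPES buffer with Ca2+, pH 7.2. Reagent: fluorescent myosin IIA peptide, 5 nM. Compound dosing: single-point compound testing. Timing: 5 min between mix addition and reading. Benchmarks: DMSO neutral and TFP positive wells.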
* hit, by the source's call; ? = inconclusive; · = no result shown.

SMILES	DENV2 CPE rescue	Ecoli rRNA inh	PfHsp90 set2	Cneo AK release	AF4-AF9 inh	S100A4 MyoIIA
NC(=O)C1CCN(C(=O)CN(C2CCCCC2)S(=O)(=O)c2ccc(F)cc2)CC1	3	-26*	-78	2	4	-2
O=C(NNC(=O)c1ccccc1O)c1cc2ccccc2o1	4	-31*	-10	-4	3	3
CC(C)NC(=O)Nc1cccc2c1O[C@@H](CN(C)Cc1ccc(C(=O)Nc3ccccc3N)cc1)[C@@H](C)CN([C@H](C)CO)C2=O	-11	5	·	·	1	-4
C[C@@H]1CN([C@@H](C)CO)C(=O)c2cc(NC(=O)c3ccccc3)ccc2O[C@@H](C)CCCCO[C@H]1CN(C)Cc1ccc(C(F)(F)F)cc1	49*	0	·	-1	-1	-8
CC(=NNc1nc2ccccc2s1)c1ccncn1	-2	-54	-19	·	6	2
CN(C)C(=O)C[C@@H]1C=C[C@@H](NS(=O)(=O)c2ccccc2)[C@H](CO)O1	4	1	·	1	-1	6
COc1ccc2c3c([nH]c2c1)[C@H](CO)N(C(=O)Nc1ccc(F)cc1)CC31CN(Cc2ccc(F)cc2)C1	14	-59	·	·	11	-6
N#C/C(=C\c1c[nH]c2ccccc12)C(=O)NC1CCCC1	?	-35*	-3	0	9	-10
S=C(c1ccc(-c2ccc(Cl)cc2)o1)N1CCCCC1	·	·	-23	-5	·	·
O=C(Cc1cccc(NC(=O)C2CCCN(C(=O)C3CCC3)C2)c1)Nc1ccc(C(=O)N2CCOCC2)cc1 (stereo not drawn)	32*	11	-13	0	-8	-2
CCOc1ccccc1CNC(=O)CCCc1cn(C)c2ccccc12	3	-9	-26	0	49*	-3
CO[C@@H]1CN(C)C(=O)c2ccc(NC(=O)C3CC3)cc2OC[C@H](C)N(C(=O)c2ccccn2)C[C@H]1C	-4	4	·	0	-1	10
C[C@H]1CN([C@@H](C)CO)C(=O)Cc2cc(NC(=O)Nc3ccccc3)ccc2O[C@@H]1CN(C)C(=O)Nc1ccc2c(c1)OCO2	·	2	·	101*	-5	15
COc1cc(NC(C)CCCNC(C)C)c2ncccc2c1OC (stereo not drawn)	16	31	13	-2	3	21
CCc1ccc(NS(=O)(=O)c2ccc3[nH]cc(C(=O)N(C)Cc4ccco4)c(=O)c3c2)cc1	3	-25*	-2	-1	1	3
C[C@H](NC(=O)[C@H]1[C@H](CO)[C@H]2Cn3c(ccc(C4=CCCC4)c3=O)[C@@H]1N2C(=O)C1CC1)c1ccccc1	10	1	·	·	-1	4
O=C(NCc1cccnc1)c1ccc(COc2ccccc2Br)o1	1	-24*	29	1	-1	-1
O=C(N[C@@H]1C=C[C@H](CC(=O)N2CCc3ccccc3C2)O[C@@H]1CO)C1CCC1	98*	2	·	·	-7	23
CN1[C@@H]2Cn3c(ccc(/C=C/c4ccccc4)c3=O)[C@H]1[C@@H](C(=O)NC1CCCC1)[C@@H]2CO	5	-1	·	·	-9	-6
COc1ccc2c3c(n(C)c2c1)[C@@H](CO)N(C)CC31CCN(S(=O)(=O)c2cn(C)cn2)CC1	-14	-3	·	·	1	·
CCCN(C)C[C@@H]1OCCCC[C@H](C)Oc2ccc(NC(=O)Nc3ccc4c(c3)OCO4)cc2C(=O)N([C@H](C)CO)C[C@@H]1C	·	-2	·	·	·	·
CC(C)NC(=O)N1[C@H](CO)[C@@H](c2ccccc2)C12CN(Cc1ccc(Cl)cc1)C2	-12	-8	·	·	6	-16
C[C@H](NC(=O)C[C@H]1CC[C@H](NC(=O)C2CCC2)[C@H](CO)O1)c1ccccc1	-10	3	·	-5	0	3
C[C@H](CO)N1C[C@H](C)[C@@H](CN(C)Cc2ccc3c(c2)OCO3)OCc2cn(nn2)CCCC1=O	16	-3	·	-15	-2	2
CCOC(=O)C1=CCN(S(=O)(=O)c2ccc(F)cc2)C1c1cccc(Cl)c1 (stereo not drawn)	84*	-10	·	-5	2	12

Bioassay records as filed in PubChem.
